Source: ChEMBL document CHEMBL3286113, “New potent antibacterial oxazolidinone (MRX-I) with an improved class safety profile” (J Med Chem, 2014)
≈ marks a conversion by molar mass, not a printed value. Calls of active or inactive are those of the source. The calls are words filed in the database; no cut-off is given here.

Assays:
Streptococcus sanguinis = test: Antibacterial activity against Streptococcus sanguinis; format: functional
[1] = Cmax in human at 600 mg, po administered as single dose with meal measured on day 15; format: ADME, organism-based; design: dose 600 mg, route oral; conditions: in vivo
Summary of the method: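 Randomized, double-blind, placebo-controlled multiple-dose study in 32 healthy subjects, half male and half female. Each dose was taken with a meal, at 600 or 800 mg, 28 doses over 15 days. A single dose on days 1 and 15 gave full PK; BID (Q12h) dosing ran on days 2–14.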

[2] = Tmax in female rat at 45 mg/kg, po; format: ADME, organism-based; design: dose 45 mg/kg, route oral; conditions: in vivo
Summary of the method: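 Male and female rats received single oral doses of 5, 15 or 45 mg/kg, with 5 mg/kg iv as a reference arm. Tmax was read from the plasma concentration–time profile for each gender.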

Staphylococcus aureus [3] = test: Antibacterial activity against Staphylococcus aureus assessed as low frequency of spontaneous resistance; format: functional, organism-based
Rattus norvegicus [4] = test: Toxicity in female rat assessed as effect on platelet count at 100 mg/kg/day, po bid administered for 4 weeks (reference value: 654.6 x 10^9/L); format: organism-based; design: route oral; conditions: in vivo, 672 h
[5] = AUC (0 to t) in male rat at 45 mg/kg, po; format: ADME, organism-based; design: dose 45 mg/kg, route oral; conditions: plasma
Summary of the method: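 Rat PK by gender, with single oral doses of 5, 15 and 45 mg/kg and an iv dose of 5 mg/kg. Tmax, Cmax, T1/2 and AUC0−t were reported per gender.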

Rattus norvegicus [6] = test: Toxicity in female rat assessed as effect on neutrophil count at 20 mg/kg/day, po bid administered for 4 weeks (reference value: 22.4%); format: organism-based; design: route oral; conditions: in vivo, 672 h
Rattus norvegicus [7] = test: Dose normalized AUC (0 to t) in po dosed rat; format: ADME, organism-based; conditions: in vivo
Cytochrome P450 2C19 = Cytochrome P450 2C19 (Homo sapiens, UniProt P33261); test: Inhibition of CYP2C19 (unknown origin) at 1 to 200 uM; format: ADME
Rattus norvegicus [8] = test: Toxicity in female rat assessed as effect on mean corpuscular volume at 20 mg/kg/day, po bid administered for 4 weeks (reference value: 53.72 fL); format: organism-based; design: route oral; conditions: in vivo, 672 h
Cytochrome P450 3A4 = Cytochrome P450 3A4 (Homo sapiens, UniProt P08684); test: Inhibition of CYP3A4 (unknown origin) at 1 to 200 uM; format: ADME
Staphylococcus aureus [9] = test: Antibacterial activity against methicillin-sensitive Staphylococcus aureus; format: functional
Enterococcus faecalis [10] = test: Antibacterial activity against vancomycin-resistant Enterococcus faecalis isolate EFL 4041; format: functional
[11] = Oral bioavailability in dog; format: ADME, organism-based, Canis lupus familiaris; conditions: in vivo
Staphylococcus aureus [12] = test: Antibacterial activity against methicillin-resistant Staphylococcus aureus by agar dilution method; format: functional
Summary of the method: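 MIC determined by agar dilution across S. aureus/MRSA isolates; MIC90 is the concentration inhibiting 90% of strains tested.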

Staphylococcus = test: Antibacterial activity against coagulase-negative Staphylococcus; format: functional
Staphylococcus aureus [13] = test: Antibacterial activity against Staphylococcus aureus in po dosed mouse septicemia model; format: functional
Rattus norvegicus [14] = test: Toxicity in female rat assessed as effect on WBC count at 20 mg/kg/day, po bid administered for 4 weeks (reference value: 3.66 x 10^9/L); format: organism-based; design: route oral; conditions: in vivo, 672 h
Staphylococcus aureus [15] = test: Antibacterial activity against Staphylococcus aureus measured after 9 serial passages; format: functional
[16] = Tmax in human at 900 mg, po administered as single dose at 30 mins post fat meal; format: ADME, organism-based; conditions: in vivo
Summary of the method: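 Crossover study in 12 healthy subjects (six per gender). A single oral 900 mg dose was given either fasting or 30 min after a fat-containing meal. Tmax was taken from plasma PK.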

Streptococcus pneumoniae = test: Antibacterial activity against penicillin-sensitive Streptococcus pneumoniae isolate 0806; format: functional
[17] = Half life in male rat at 5 mg/kg, iv; format: ADME, organism-based; design: dose 5 mg/kg, route intravenous; conditions: in vivo
Staphylococcus aureus [18] = test: Antibacterial activity against methicillin-sensitive Staphylococcus aureus ATCC 29213 in po dosed mouse systemic infection model; format: functional; conditions: ATCC 29213, po
[19] = target: T1, Amine oxidase [flavin-containing] A (Homo sapiens, UniProt P21397); test: Inhibition of MAO-A (unknown origin) using tyramine as substrate after 30 to 60 mins by fluorescence plate reader analysis
T1 sequence (P21397 whole entry): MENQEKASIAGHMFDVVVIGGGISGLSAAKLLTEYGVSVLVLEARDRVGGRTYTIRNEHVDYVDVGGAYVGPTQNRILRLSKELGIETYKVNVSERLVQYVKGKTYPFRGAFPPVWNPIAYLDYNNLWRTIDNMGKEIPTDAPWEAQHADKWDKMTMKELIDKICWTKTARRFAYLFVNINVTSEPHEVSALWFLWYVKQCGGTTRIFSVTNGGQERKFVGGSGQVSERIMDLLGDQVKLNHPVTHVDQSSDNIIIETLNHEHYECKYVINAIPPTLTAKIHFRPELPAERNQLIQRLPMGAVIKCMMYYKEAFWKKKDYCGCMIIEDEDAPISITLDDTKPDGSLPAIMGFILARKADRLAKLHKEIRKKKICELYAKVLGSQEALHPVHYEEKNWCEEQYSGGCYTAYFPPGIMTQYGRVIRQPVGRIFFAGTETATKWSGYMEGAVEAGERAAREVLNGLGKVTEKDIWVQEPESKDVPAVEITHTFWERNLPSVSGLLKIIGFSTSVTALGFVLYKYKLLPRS

[20] = system: Staphylococcus saprophyticus; test: Antibacterial activity against Staphylococcus saprophyticus; format: functional
L5178Y = test: Mutagenicity in mouse tk +/- L5178Y cells assessed as increase in gene mutation frequency at 62.5 to 1000 ug/mL in presence of S9 fraction
[21] = Tmax in fasted human at 900 mg, po administered as single dose; format: ADME, organism-based; conditions: in vivo
Summary of the method: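 Randomized single-dose, three-period Latin-square crossover in 12 healthy volunteers (six per gender), fasting. Single oral doses of 300, 600 and 900 mg were separated by a 1-week washout. PK parameters were derived by noncompartmental analysis.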

[22] = Cmax in male rat at 5 mg/kg, po; format: ADME, organism-based; design: dose 5 mg/kg, route oral; conditions: in vivo
Staphylococcus aureus [23] = test: Antibacterial activity against Staphylococcus aureus measured after 1 serial passage; format: functional
Staphylococcus aureus [24] = test: Antibacterial activity against Staphylococcus aureus measured after 8 serial passages; format: functional
MAO-A = MAO-A (Homo sapiens, UniProt P21397); test: Ratio of compound IC50 to linezolid IC50 for MAO-A (unknown origin) by fluorescence plate reader analysis; format: ADME
Enterococcus faecalis [25] = test: Antibacterial activity against vancomycin-resistant Enterococcus faecalis isolate EFL 4041 in po dosed mouse systemic infection model; format: functional; conditions: isolate EFL 4041, po
Rattus norvegicus [26] = test: Drug uptake in rat at 20 to 300 mg/kg/day, po bid administered for 4 weeks measured after day 28; format: ADME, organism-based; design: route oral; conditions: in vivo, 672 h
Summary of the method: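 Rats, 10 per sex per group, dosed orally twice daily at 20, 100 and 200 mg/kg/day for 4 weeks, then a 4-week recovery. The top dose was raised to 300 mg/kg/day on day 15. Toxicokinetic blood samples were drawn on days 1, 14 and 28.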

Chain of Cytochrome P450 3A4 (P08684 whole entry): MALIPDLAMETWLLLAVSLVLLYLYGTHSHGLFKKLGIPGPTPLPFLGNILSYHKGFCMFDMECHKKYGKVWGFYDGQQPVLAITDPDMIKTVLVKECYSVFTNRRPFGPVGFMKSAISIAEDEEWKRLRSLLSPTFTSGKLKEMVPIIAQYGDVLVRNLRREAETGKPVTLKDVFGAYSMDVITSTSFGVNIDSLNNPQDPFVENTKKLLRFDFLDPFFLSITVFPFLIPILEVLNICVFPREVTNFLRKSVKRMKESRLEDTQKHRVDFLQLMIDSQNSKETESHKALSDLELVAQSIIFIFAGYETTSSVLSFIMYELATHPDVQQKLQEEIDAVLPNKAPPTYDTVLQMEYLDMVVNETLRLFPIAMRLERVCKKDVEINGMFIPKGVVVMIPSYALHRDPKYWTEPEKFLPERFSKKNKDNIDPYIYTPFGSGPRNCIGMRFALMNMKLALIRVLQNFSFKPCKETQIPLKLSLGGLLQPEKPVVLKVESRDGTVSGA
Chain of Cytochrome P450 2C19 (P33261 whole entry): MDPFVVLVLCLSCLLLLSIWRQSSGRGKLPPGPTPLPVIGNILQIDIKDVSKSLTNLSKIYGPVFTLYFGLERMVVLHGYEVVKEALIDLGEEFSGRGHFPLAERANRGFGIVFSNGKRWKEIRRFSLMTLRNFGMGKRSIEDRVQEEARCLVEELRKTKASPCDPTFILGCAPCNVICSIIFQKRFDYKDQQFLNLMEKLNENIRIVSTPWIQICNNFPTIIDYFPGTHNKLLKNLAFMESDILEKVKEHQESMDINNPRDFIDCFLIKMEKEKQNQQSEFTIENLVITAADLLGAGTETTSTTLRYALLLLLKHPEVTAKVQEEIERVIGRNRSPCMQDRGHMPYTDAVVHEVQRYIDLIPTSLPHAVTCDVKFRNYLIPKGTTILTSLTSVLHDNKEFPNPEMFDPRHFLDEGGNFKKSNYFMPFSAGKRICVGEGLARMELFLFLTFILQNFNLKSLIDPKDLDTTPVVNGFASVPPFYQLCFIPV

## O=C1C=CN(c2c(F)cc(N3C[C@H](CNc4ccon4)OC3=O)c(F)c2F)CC1 [CONTEZOLID]
Streptococcus sanguinis
  MIC: 0.25 µg/mL (≈ 0.612 µM)
[1]
  Cmax: 20600 ng/mL
[2]
  Tmax: 1.67 h
Staphylococcus aureus [3]
  Activity: Active
Rattus norvegicus [4]
  Activity: 636.2 ×10⁹ /L
[5]
  AUC(0-t): 93800 ng·h/mL
Rattus norvegicus [6]
  Activity: 15.4%
Rattus norvegicus [7]
  AUCt/dose: 3703 ng·h/mL/mg/kg
Cytochrome P450 2C19
  inhibition (INH): Not Active
Rattus norvegicus [8]
  Activity: 54.52 fL
Cytochrome P450 3A4
  inhibition (INH): Not Active
Staphylococcus aureus [9]
  MIC: 0.5 µg/mL (≈ 1.22 µM)
  MIC50: 0.5 µg/mL (≈ 1.22 µM)
  MIC90: 0.5 µg/mL (≈ 1.22 µM)
Enterococcus faecalis [10]
  MIC: 1 µg/mL (≈ 2.45 µM)
[11]
  bioavailability: 37%
Staphylococcus aureus [12]
  MIC50: 0.5 µg/mL (≈ 1.22 µM)
  MIC90: 0.5 µg/mL (≈ 1.22 µM)
Staphylococcus
  MIC50: 0.5 µg/mL (≈ 1.22 µM)
  MIC90: 0.5 µg/mL (≈ 1.22 µM)
Staphylococcus aureus [13]
  ED50: 7.9 mg/kg
Rattus norvegicus [14]
  Activity: 4.5 ×10⁹ /L
Staphylococcus aureus [15]
  MIC: 2 µg/mL (≈ 4.9 µM)
[16]
  Tmax: 1.63 h
Streptococcus pneumoniae
  MIC: 2 µg/mL (≈ 4.9 µM)
[17]
  half-life: 0.99 h
Staphylococcus aureus [18]
  ED50: 8 mg/kg
[19]
  IC50: 103 µM
[20]
  MIC50: 0.5 µg/mL (≈ 1.22 µM)
  MIC90: 1 µg/mL (≈ 2.45 µM)
L5178Y
  Activity: Non-toxic
[21]
  Tmax: 1.4 h
[22]
  Cmax: 4600 ng/mL
Staphylococcus aureus [23]
  MIC: 2 µg/mL (≈ 4.9 µM)
Staphylococcus aureus [24]
  MIC: 2 µg/mL (≈ 4.9 µM)
MAO-A
  selectivity ratio: 5.2
Enterococcus faecalis [25]
  ED50: 6.2 mg/kg
Rattus norvegicus [26]
  Drug uptake: Not Active
